# Compounds with a hit are over-represented: about 3.4% of the library has one in this group of screens.
# Wee1 degr inh = Wee1 degradation inhibitors, primary screen, cell-based, HeLa, Wee1K328M-luciferase, luminescence | HeLa Luc-Wee1K328M stability; 100% = proteasome inhibitor MG132 effect | hit rate 1.2% among 220,000 | reporter increase, % at 5 µM | AID 1321, 2008;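 active means activation above the mean of all tested compounds plus 3 SD, set per screening run, cut at about 8.8% in these data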;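 further: cells exposed to compound for 20 h before luminescence read; 0% = DMSO alone and 100% = MG132 at 30 µM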
# Efa HMGR inh = inhibitors of E. faecalis class II HMGR, primary screen, biochemical, Enterococcus faecalis; HMG-CoA reductase (Enterococcus faecalis, mvaE); purified E. faecalis HMGR, NADPH absorbance 340 nm kinetic; inhibition, % at 10 µM; hit rate 0.41% among 190,000;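 active means inhibition above a set limit, the median over all tested compounds plus 3 SD, cut at about 9.5% in these data; inconclusive means no clear call, values can overlap the other calls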;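 further: enzyme runs in reverse so mevalonate oxidation gives rising NADPH absorbance; 0% = complete reaction with DMSO and 100% = background rate lacking mevalonate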
# PHOSPHO1 block = PubChem AID 1565; Phosphoethanolamine/phosphocholine phosphatase (Homo sapiens), Q8TCT1; hit rate 1.1% among 290,000; recombinant PHOSPHO1, absorbance phosphatase assay; inhibition, % at 13.3 µM; in the data active means inhibition above about 60%
# RanGTP-Impb inh = inhibitors of RanGTP-importin-beta interaction, primary screen, biochemical, FRET, CFP-Ran, YFP-importin-beta, homogeneous. cell-free CFP-Ran/YFP-importin-beta FRET ratio. Ran GTPase (GTP-bound) - importin-beta complex. hit rate 1.1% among 300,000. inhibition, % (no concentration beside the values). AID 2216, 2009;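 active means more than half of the replicate wells show a fall in the fluorescence ratio signal beyond about 16%, limit read from the data, passing the limit was not always enough; inconclusive means exactly half of the replicate wells pass the set limit; inactive means fewer than half of replicates pass the limit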;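 further: 0% = DMSO wells and 100% = Ran loaded with GDP instead of GTP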
# Runt-SMMHC FRET = inhibitors of RUNX1 Runt–CBFb-SMMHC binding, primary screen, biochemical, FRET, Cerulean-Runt, Venus-CBFb-SMMHC, uHTS. inhibition, % at 20 µM. Runt-related transcription factor 1 (Homo sapiens) + Core-binding factor subunit beta …. hit rate 0.74% among 220,000. Cerulean-Runt/Venus-CBFb-SMMHC FRET ratio 530/480, 1 h;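 active means mean inhibition across duplicate retests at 20 µM reaching about 50%, limit read from the data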;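 further: 0% = DMSO wells and 100% = wells with excess untagged CBFb-SMMHC; inhibitors lower the FRET ratio by blocking Runt binding to CBFb-SMMHC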
# Target sequence (Q01196 whole entry, looked up): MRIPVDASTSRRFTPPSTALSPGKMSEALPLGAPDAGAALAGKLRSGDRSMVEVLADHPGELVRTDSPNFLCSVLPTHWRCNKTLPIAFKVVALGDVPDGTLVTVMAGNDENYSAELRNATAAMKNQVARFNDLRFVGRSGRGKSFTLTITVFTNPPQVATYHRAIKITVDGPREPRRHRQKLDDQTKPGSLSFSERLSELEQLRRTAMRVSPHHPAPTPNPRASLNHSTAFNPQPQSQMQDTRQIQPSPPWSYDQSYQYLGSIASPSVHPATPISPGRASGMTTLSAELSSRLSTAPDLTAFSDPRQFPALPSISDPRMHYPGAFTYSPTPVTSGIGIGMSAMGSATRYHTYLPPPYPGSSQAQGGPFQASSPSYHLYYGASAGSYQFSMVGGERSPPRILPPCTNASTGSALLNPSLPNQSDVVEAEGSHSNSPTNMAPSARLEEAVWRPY
# Target sequence (Q13951 whole entry, looked up): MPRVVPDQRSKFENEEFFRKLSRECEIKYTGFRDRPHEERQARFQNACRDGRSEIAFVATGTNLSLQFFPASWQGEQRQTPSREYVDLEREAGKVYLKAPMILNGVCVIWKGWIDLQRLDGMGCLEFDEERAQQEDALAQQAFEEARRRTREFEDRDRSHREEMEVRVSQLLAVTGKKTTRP
# Runt-CBFb FRET = inhibitors of RUNX1 Runt–CBFb binding, primary screen, biochemical, FRET, Cerulean-Runt, Venus-CBFb, uHTS | Cerulean-Runt/Venus-CBFb FRET ratio 530/480, 1 h | Runt-related transcription factor 1 (Homo sapiens) + Core-binding factor subunit beta … | inhibition, % at 20 µM | hit rate 0.46% among 220,000 | AID 1496, 2009;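 active means inhibition over about 50% at 20 µM in the single-dose screen, limit read from the data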;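 further: 0% = DMSO wells and 100% = excess unlabeled CBFb competitor control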
#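 Measured by: fluorescence energy transfer, 422 nm excitation, 530/480 nm emission; test system: Cerulean-tagged RUNX1 Runt domain (FRET donor) fusion protein; buffer or medium: Tris pH 7.5 buffer with BSA; compound: one dose, 20 µM compound, 1% DMSO; times: two 1 h room-temperature incubations shielded from light; benchmarks: unlabeled CBFb 5 µM, positive control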
# Numbers without * were called inactive; ? = inconclusive; . = no result given; ! = not confirmed by another sample.
SMILES,Wee1 degr inh,Efa HMGR inh,PHOSPHO1 block,RanGTP-Impb inh,Runt-SMMHC FRET,Runt-CBFb FRET
O=C(Cn1cnc2ccccc2c1=O)N1CCc2ccccc2C1,-5,-1,63*,-1,1,-1
Cc1ccc(-c2cc(C(=O)N(C)CC(=O)Nc3ccccc3Br)c3ccccc3n2)o1,.,.,.,5,.,.
CSCCC(NC(=O)CCC(=O)OCC(=O)[C@@]1(O)CCC2[C@@H]3CCC4=CC(=O)C=C[C@]4(C)C3[C@@H](O)C[C@@]21C)C(=O)O (stereo partly specified),.,.,32,-1,.,.
C[N+](C)(C)C/C=C1/COCO1,4,-1,90*,-2,-4,0
CCOc1ccc(C2C(C(=O)c3ccco3)=C(O)C(=O)N2CCCn2ccnc2)cc1OC (stereo unspecified),.,.,18,2,.,.
CC(CCc1ccccc1)NC(=O)c1cccc(F)c1 (stereo unspecified),.,.,3,-1,.,.
O=S(=O)(NCC(c1cccnc1)N1CCN(Cc2ccccc2)CC1)c1ccc(F)cc1 (stereo unspecified),.,.,42,1,.,.
O=C(Nn1cnnc1)c1ccc(OC(F)(F)C(F)C(F)(F)F)cc1 (stereo unspecified),.,.,33,1,.,.
CCN(CC)c1ccc(NC(=O)c2ccc3c(c2)OCO3)cc1,.,.,.,0,.,.
CCCc1nnc(NC(=O)CCC(=O)NCc2ccccc2)s1,.,.,-27,0,.,.
O=C(COc1ccc(Br)cc1Br)NC(=S)Nc1cccc(CO)c1,11*,0,-11,-1,0,-2
Cc1ccc(S(=O)(=O)Nc2ccsc2C#N)cc1,.,.,.,-3,.,.
CCCn1nnc(NC(=S)NC(=O)CC)n1,2,-2,60*,?,1,2
CC1=NN(C(=O)COc2cc(C)ccc2C(C)C)C(O)(c2ccccc2)C1 (stereo unspecified),11*,.,-3,-3,0,0
CCCc1c(C)[nH]c2ccc(NC(C)=O)cc2c1=O,8.9*,-5,12,-2,-15,0
Cc1nc2sc3c(c2c(=O)[nH]1)CCC3,6,2,20,0,-8,-1
O=C(NN1S(=O)(=O)c2ccccc2S1(=O)=O)c1ccc(Br)cc1,-3,16*,-55,?,-4,2
CCCNc1nc2ccccc2c(=O)[nH]1,-1,-8,16,-3,-1,-1
CC(C)n1c(NCc2ccccc2O)nc2ccccc21,.,.,.,-2,.,.
CCN(CC)c1ccc(NC(=O)CCCCCN2C(=O)c3ccccc3C2=O)cc1,11*,-5,-15,3,19,13
O=c1[nH]cc(O)c(=O)[nH]1,1,.,16,3,-1,3
O=c1[nH]c2c(=O)[nH]cnc2nc1-c1ccccc1,.,.,.,47*,.,.
COc1cc(C(=O)NCCCNc2nc3cc(C)c(C)cc3cc2C#N)cc(OC)c1OC,2,2,-12,50*,18,.
COc1ccc(C2CC(=O)C=C(NCc3ccc4c(c3)OCO4)C2)cc1 (stereo unspecified),-2,.,61*,1,6,0
CC(=O)NC12CC3CC(C1)CC(C(=O)N1CCN(S(=O)(=O)c4cccc(C(F)(F)F)c4)CC1)(C3)C2,.,.,.,-6,.,.

# Source: PubChem BioAssay
